Results published in ChEMBL document CHEMBL3351255, “Synthesis of dihydroresveratrol glycosides and evaluation of their activity against melanogenesis in B16F0 melanoma cells” (Eur J Med Chem, 2014).

Experiments:
[1] = system: B16-F10; assay: Potency index, ratio of kojic acid to test compound for inhibition of melanogenesis in mouse B16F10 cells; type: functional
[2] = Toxicity in mouse B16F10 cells assessed as cell viability at 25.5 uM incubated for 72 hrs by BCA protein assay; type: cell-based; settings: read-out: Activity
[3] = Toxicity in mouse B16F10 cells assessed as protein content at 25.5 uM incubated for 72 hrs by BCA protein assay; type: cell-based
Summary of the method: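 Treatment was the same as above: B16F0 cells in DMEM with 5% FBS plus sample in ethanol, with medium and sample renewed after 72 h and cells harvested by trypsin 72 h later. Total cellular protein in the pelleted cells was measured by bicinchoninic acid (BCA) assay and expressed as % of negative control.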

[4] = system: B16-F0; assay: Effect on melanogenesis in mouse B16F0 cells assessed as melanin content at 1 mM incubated for 72 hrs; settings: B16-F0, 72 h

| SMILES | Ratio [1] | viability at 72 h, 25.5 µM [2] [%] | Activity [3] [%] | melanin content at 1000 µM [4] [%] |
| --- | --- | --- | --- | --- |
| C=CC/C=C\C/C=C\CCCCCCCc1cc(O)cc(O)c1 | 40 | 102 | 98 |  |
| O=c1cc(CO)occ1O [KOJIC ACID] |  |  |  | 79 |
